Measurements as given in ChEMBL document CHEMBL1687858, “Natural and semisynthetic mammea-type isoprenylated dihydroxycoumarins uncouple cellular respiration” (J Nat Prod, 2011).
Active and inactive are the calls of the source. The rule behind the calls is not given here.

What was measured:
[1] = target: T1, Hypoxia inducible factors; HIF-1-alpha, HIF-2-alpha (Homo sapiens, UniProt Q16665+Q99814); test: Inhibition of 1,10-phenanthrolin-induced HIF1 activation in human T47D cells expressing pGL3 construct after 16 hrs by cell-based luciferase reporter assay
In short: (§1)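 T47D cells carrying an HIF-1 luciferase reporter, induced for 16 h either by hypoxia (1% O2) or by 10 μM 1,10-phenanthroline, with compounds over 0.31 to 20 μM. IC50 and 95% CI taken from one representative of two independent experiments, each run in triplicate.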

PC-3 [2] = test: Antiproliferative activity against human PC3 cells after 48 hrs; assay type: functional, cell-based; conditions: PC-3, 48 h
In short: (§2)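 Tumor cells (T47D or PC-3, from ATCC) exposed 48 h to compounds at 0.31 to 20 μM, from DMSO stocks with final DMSO under 0.5%. EC50 and 95% CI derived from one experiment run in triplicate. Maximum inhibition set at 50% for T47D and 40% for PC-3.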

T47D [3] = test: Antiproliferative activity against human T47D cells after 48 hrs; assay type: functional, cell-based; in short: as §2
[4] = target: T1, Hypoxia inducible factors; HIF-1-alpha, HIF-2-alpha; test: Inhibition of hypoxia-induced HIF1 activation in human T47D cells expressing pGL3 construct after 16 hrs by cell-based luciferase reporter assay; in short: as §1
T47D [5] = test: Inhibition of hypoxia-induced VEGF protein secretion in human T47D cells after 16 hrs by ELISA; assay type: functional, cell-based
In short: (§3)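 T47D cells held under hypoxia (1% O2, 16 h) with compound at 3 or 10 μM. VEGF in conditioned medium measured by ELISA and normalized to cellular protein. Normoxic and hypoxic medium controls included. Mean + SD from one experiment run in triplicate.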

T47D [6] = test: Effect on cellular respiration in human T47D cells assessed as oxygen consumption at 0.3 uM by cell-based reporter assay; assay type: functional
In short: (§4)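 Oxygen consumption of T47D cells measured with compound at 0.3, 1, 3 and 10 μM. Reported as Relative Respiration Rate = 100 × (OCR compound / OCR untreated control) − 100. FCCP included as reference uncoupler. Mean + SD from three independent experiments.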

T47D [7] = test: Effect on cellular respiration in human T47D cells assessed as increase in state 4 respiration at 0.3 to 3 uM by cell-based reporter assay; assay type: functional
In short: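 Respiring T47D cells given oligomycin (1 μM) to set state 4 respiration, then compound or FCCP added at 0.3, 1 and 3 μM. Reported as Respiration Index = OCR (oligomycin + compound) / OCR (oligomycin).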

T47D [8] = test: Effect on cellular respiration in human T47D cells assessed as decrease in oxygen consumption at 0.3 to 10 uM by cell-based reporter assay in presence of F0F1ATPase 1 uM inhibitor oligomycin; assay type: functional
T47D [9] = test: Effect on cellular respiration in human T47D cells assessed as decrease in oxygen consumption at 10 uM by cell-based reporter assay; assay type: functional; in short: as §4
T47D [10] = test: Cytostatic effect against human T47D cells assessed as cell growth inhibition at 20 uM after 48 hrs; assay type: functional; design: scale not given: the % may be the effect or the level left
PC-3 [11] = test: Antiproliferative activity against human PC3 cells assessed as cell viability at 20 uM; assay type: functional; conditions: read-out: Activity
T47D [12] = test: Inhibition of hypoxia-induced VEGF protein secretion in human T47D cells at 3 uM after 16 hrs by ELISA; assay type: functional; in short: as §3
T47D [13] = test: Inhibition of hypoxia-induced VEGF protein secretion in human T47D cells upto 10 uM after 16 hrs by ELISA; assay type: functional; in short: as §3

CCCc1cc(=O)oc2c(C(=O)[C@@H](C)CC)c(O)c(CC=C(C)C)c(O)c12
IC50 [1]: 3.25 µM
IC50 (PC-3 [2]): 6.05 µM
IC50 (T47D [3]): 3.22 µM
IC50 [4]: 5.04 µM

CCCCCc1cc(=O)oc2c(CC=C(C)C)c(O)c(C(=O)CC(C)C)c(O)c12
IC50 [1]: 4.12 µM
IC50 (PC-3 [2]): 3.36 µM
IC50 (T47D [3]): 3.13 µM
IC50 [4]: 4.19 µM

CCCCCc1cc(=O)oc2c(C(=O)CC(C)C)c(O)c(CC=C(C)C)c(O)c12
inhibition (T47D [5]): Dose-dependent effect
Activity (T47D [6]): inactive
Activity (T47D [7]): Active
IC50 [1]: 2.71 µM
IC50 (PC-3 [2]): 1.88 µM
IC50 (T47D [3]): 1.36 µM
Activity (T47D [8]): Active
Activity (T47D [9]): Active
IC50 [4]: 2.76 µM

CCCC[C@H](OC(C)=O)c1cc(=O)oc2c(C(=O)[C@@H](C)CC)c(OC(C)=O)c(CC=C(C)C)c(OC(C)=O)c12
Activity (T47D [10]): 82%
Activity (T47D [6]): inactive
Activity (T47D [7]): Non-toxic
viability at 20 µM (PC-3 [11]): 65%
IC50 [1]: 1.06 µM
IC50 (PC-3 [2]): 1.17 µM
IC50 (T47D [3]): 0.73 µM
Activity (T47D [8]): Active
Activity (T47D [9]): Active
IC50 [4]: 0.83 µM

CCCC[C@H](OC)c1cc(=O)oc2c(CC(=O)[C@@H](C)CC)c(OC)c(CC=C(C)C)c(OC)c12
IC50 [1]: 15.7 µM
IC50 (PC-3 [2]): > 20 µM
IC50 (T47D [3]): 4.67 µM
IC50 [4]: 5.91 µM

CC[C@H](C)C(=O)c1c(O)c(CC=C(C)C)c(O)c2c(-c3ccccc3)cc(=O)oc12
IC50 [1]: 5.96 µM
IC50 (PC-3 [2]): 5.26 µM
IC50 (T47D [3]): 4.01 µM
IC50 [4]: 6.76 µM

CC(C)=CCc1c(O)c(C(=O)CC(C)C)c(O)c2c(-c3ccccc3)cc(=O)oc12 [MAMMEISIN]
IC50 [1]: 3.71 µM
IC50 (PC-3 [2]): 5.31 µM
IC50 (T47D [3]): 4.28 µM
IC50 [4]: 4.44 µM

CCCc1cc(=O)oc2c(CC=C(C)C)c(O)c(C(=O)CC(C)C)c(O)c12
IC50 [1]: 9.56 µM
IC50 (PC-3 [2]): 7.03 µM
IC50 (T47D [3]): 3.62 µM
IC50 [4]: 9.4 µM

CCCc1cc(=O)oc2c(C(=O)CC(C)C)c(O)c(CC=C(C)C)c(O)c12
inhibition (T47D [5]): Dose-dependent effect
Activity (T47D [6]): inactive
Activity (T47D [7]): Active
IC50 [1]: 1.28 µM
IC50 (PC-3 [2]): 2.27 µM
inhibition (T47D [12]): inactive
IC50 (T47D [3]): 1.32 µM
Activity (T47D [8]): Active
Activity (T47D [9]): Active
IC50 [4]: 2.2 µM

CCCCCc1cc(=O)oc2c(C(=O)[C@@H](C)CC)c(O)c(CC=C(C)C)c(O)c12
IC50 [1]: 3.4 µM
IC50 (PC-3 [2]): 2.19 µM
IC50 (T47D [3]): 1.56 µM
IC50 [4]: 3.73 µM

CCCC[C@H](O)c1cc(=O)oc2c(CC(=O)[C@@H](C)CC)c(OC)c(CC=C(C)C)c(OC)c12
IC50 [1]: 11.3 µM
IC50 (PC-3 [2]): 10.6 µM
IC50 (T47D [3]): 6.18 µM
IC50 [4]: 7.42 µM

CC[C@H](C)C(=O)c1c(O)c(CC=C(C)C)c2oc(=O)cc(-c3ccccc3)c2c1O
IC50 [1]: 4.82 µM
IC50 (PC-3 [2]): 3.82 µM
IC50 (T47D [3]): 2.88 µM
IC50 [4]: 4.63 µM

CCCC[C@H](O)c1cc(=O)oc2c(C(=O)[C@@H](C)CC)c(O)c(CC=C(C)C)c(O)c12
inhibition (T47D [5]): Dose-dependent effect
Activity (T47D [6]): inactive
Activity (T47D [7]): Active
IC50 [1]: 2.3 µM
IC50 (PC-3 [2]): 2.09 µM
inhibition (T47D [12]): inactive
IC50 (T47D [3]): 1.36 µM
Activity (T47D [8]): Active
Activity (T47D [9]): Active
IC50 [4]: 2.23 µM

CCCC[C@H](OC(C)=O)c1cc(=O)oc2c(C(=O)[C@@H](C)CC)c(O)c(CC=C(C)C)c(OC(C)=O)c12
IC50 [1]: 1.68 µM
IC50 (PC-3 [2]): 1.16 µM
IC50 (T47D [3]): 0.97 µM
IC50 [4]: 2.06 µM

CC(C)=CCc1c(O)c(C(=O)CC(C)C)c2oc(=O)cc(-c3ccccc3)c2c1O [ISOMAMMEISIN]
inhibition (T47D [5]): Dose-dependent effect
Activity (T47D [6]): inactive
Activity (T47D [7]): Active
IC50 [1]: 3.73 µM
IC50 (PC-3 [2]): 2.18 µM
IC50 (T47D [3]): 1.57 µM
Activity (T47D [8]): Active
Activity (T47D [9]): Active
IC50 [4]: 3.23 µM

CCCC[C@H](OC(C)=O)c1cc(=O)oc2c(C(=O)[C@@H](C)CC)c(OC(C)=O)c(CC=C(C)C)c(O)c12
IC50 [1]: 5.47 µM
IC50 (PC-3 [2]): 6.41 µM
IC50 (T47D [3]): 4.72 µM
IC50 [4]: 5.11 µM

CCCC[C@H](O)c1cc(=O)oc2c(C(=O)CC(C)C)c(O)c(CC=C(C)C)c(O)c12
IC50 [1]: 1.81 µM
IC50 (PC-3 [2]): 1.14 µM
IC50 (T47D [3]): 0.91 µM
IC50 [4]: 1.72 µM

CCCCCc1cc(=O)oc2c(CC=C(C)C)c(O)c(C(=O)[C@H](C)CC)c(O)c12 [MAMMEA C/AB]
IC50 [1]: 5.31 µM
IC50 (PC-3 [2]): 4.18 µM
IC50 (T47D [3]): 3.57 µM
IC50 [4]: 5.7 µM

CCCC[C@H](O)c1cc(=O)oc2c(C(=O)[C@@H](C)CC)c(OC)c(CC=C(C)C)c(OC)c12
inhibition (T47D [5]): Dose-dependent effect
Activity (T47D [10]): 91%
Activity (T47D [6]): inactive
Activity (T47D [7]): Non-toxic
viability at 20 µM (PC-3 [11]): 93%
IC50 [1]: 6.5 µM
IC50 (PC-3 [2]): 6.41 µM
inhibition (T47D [12]): Active
IC50 (T47D [3]): 4.54 µM
Activity (T47D [8]): Active
Activity (T47D [9]): Active
IC50 [4]: 6.31 µM

CCCc1cc(=O)oc2c(CC=C(C)C)c(O)c(C(=O)[C@H](C)CC)c(O)c12
Activity (T47D [6]): inactive
Activity (T47D [7]): Active
IC50 [1]: 8.21 µM
Activity (T47D [13]): 1 µM
IC50 (PC-3 [2]): 10.5 µM
IC50 (T47D [3]): 5.52 µM
Activity (T47D [8]): Active
Activity (T47D [9]): Active
IC50 [4]: 9.96 µM

CCCC[C@H](OC)c1cc(=O)oc2c(C(=O)[C@@H](C)CC)c(OC)c(CC=C(C)C)c(OC)c12
IC50 [1]: 18.4 µM
IC50 (PC-3 [2]): > 20 µM
IC50 (T47D [3]): 6.95 µM
IC50 [4]: 13.2 µM
